# Activity calls are given as the source filed them. The rule behind the calls is not given here.
# How the values were obtained:
# [1] = Toxicity in SCID mouse xenografted with human MGC-803 cells assessed as effect on kidney at 12.5 to 25 mg/kg, IG administered for 21 days by H&E staining based histopathological analysis; assay type: organism-based; conditions: in vivo, po, 504 h, dose 12.5-25 mg/kg, time 21 day
# In short: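 SCID mice bearing subcutaneous MGC-803 xenografts (right side) dosed with 12.5 or 25 mg/kg over 21 days, 0.5% CMC-Na vehicle as control; body weight and tumor size monitored periodically; major organs examined histopathologically at end; means ± SD.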
# [2] = test system: MGC-803; assay: Antitumor activity against human MGC-803 cells xenografted in SCID mouse assessed as decrease in average tumor weight at 12.5 mg/kg, IG administered for 21 days relative to control; assay type: functional; design: scale not given: the % may be the effect or the level left; conditions: time 21 day
# In short: (§1)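 MGC-803 cells implanted subcutaneously on the right side of SCID mice; dosed at 12.5 or 25 mg/kg in 0.5% CMC-Na (vehicle control) for 21 days. Body weight and tumor size recorded periodically; tumors excised and weighed at end. Means ± SD.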
# [3] = test system: MGC-803; assay: Inhibition of colony formation in human MGC-803 cells at 3 uM incubated for 9 days by crystal violet staining based analysis relative to control; assay type: functional; conditions: MGC-803, 216 h, time 9 day
# In short: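 Clonogenic assay: MGC-803 cells grown 9 days with 0, 1, 2 or 3 μM; colonies counted and inhibition rate calculated against untreated control; mean ± SD of three independent experiments.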
# [4] = test system: MGC-803; assay: Induction of apoptosis in human MGC-803 cells assessed as viable cells at 10 uM incubated for 24 hrs by Annexin V-FITC/PI staining based flow cytometric analysis (reference value: 90.3 %); assay type: functional; conditions: read-out: Activity
# [5] = test system: MGC-803; assay: Induction of mitochondrial dysfunction in human MGC-803 cells assessed as downregulation of procaspase-3 expression at 5 to 10 uM incubated for 24 hrs by Western blot analysis; assay type: functional, cell-based; conditions: dose 5-10 µM
# In short: (§2)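 Western blot of caspase 9, 3, 7, PARP and γH2A.X in MGC-803 lysates after 24 h exposure to 5, 7.5 or 10 μM; band quantitation; mean ± SD from three independent experiments.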
# [6] = test system: MGC-803; assay: Cell cycle arrest in human MGC-803 cells assessed as G2/M phase cells at 10 uM incubated for 24 hrs by RNase/PI staining based flow cytometric analysis (reference value: 15.11%); assay type: functional
# [7] = test system: MGC-803; assay: Induction of mitochondrial dysfunction in human MGC-803 cells assessed as increase in ratio of green to red fluorescence intensity incubated for 24 hrs by JC-1 staining based fluorescence microscopic analysis; assay type: functional, cell-based; conditions: dose 5-10 µM
# [8] = test system: MGC-803; assay: Induction of apoptosis in human MGC-803 cells assessed as necrotic cells at 7.5 uM incubated for 48 hrs by Annexin V-FITC/PI staining based flow cytometric analysis (reference value: 0.3 %); assay type: functional
# [9] = test system: MGC-803; assay: Induction of apoptosis in human MGC-803 cells assessed as late apoptotic cells at 5 uM incubated for 48 hrs by Annexin V-FITC/PI staining based flow cytometric analysis (reference value: 0.5 %); assay type: functional
# [10] = test system: MGC-803; assay: Cell cycle arrest in human MGC-803 cells assessed as G0/G1 phase cells at 5 uM incubated for 24 hrs by RNase/PI staining based flow cytometric analysis (reference value: 54.99%); assay type: functional
# [11] = test system: MGC-803; assay: Antiproliferative activity against human MGC-803 cells assessed as decrease in cell viability at 10 uM preincubated with SB203580 for 4 hrs followed by compound addition and measured after 24 hrs by MTT assay; assay type: functional, cell-based
# In short: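 MGC-803 cells pre-incubated 4 h with SB203580 (4 μM) or SP600125 (20 μM), then exposed to 10 μM test compound for 24 h; viability by MTT, expressed as percent of control. Mean ± SD, three independent experiments.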
# [12] = Cytotoxicity against human GES1 cells assessed as inhibition of cell growth incubated for 72 hrs by MTT assay; assay type: toxicity, cell-based
# [13] = test system: MGC-803; assay: Induction of apoptosis in human MGC-803 cells assessed as cell rounding up at 5 to 10 uM incubated for 24 hrs by Hoechst 33342 staining based fluorescence microscopic analysis; assay type: functional; conditions: dose 5-10 µM
# In short: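 MGC-803 cells exposed to 0, 5, 7.5 or 10 μM; cell morphology imaged and nuclear morphology examined by staining. Mean ± SD, three independent experiments.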
# [14] = test system: MGC-803; assay: Induction of apoptosis in human MGC-803 cells assessed as late apoptotic cells at 7.5 uM incubated for 24 hrs by Annexin V-FITC/PI staining based flow cytometric analysis (reference value: 3.8 %); assay type: functional
# [15] = test system: BGC-823; assay: Antiproliferative activity against human BGC-823 cells assessed as inhibition of cell growth incubated for 72 hrs by MTT assay; assay type: functional, cell-based; conditions: BGC-823, 72 h
# In short: (§3)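 Antiproliferative screen in gastric cancer lines MGC-803, HGC-27 and BGC-823 by MTT assay; IC50 reported as mean ± SD.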
# [16] = test system: MGC-803; assay: Cell cycle arrest in human MGC-803 cells assessed as S phase cells at 7.5 uM incubated for 24 hrs by RNase/PI staining based flow cytometric analysis (reference value: 27.1%); assay type: functional
# [17] = Activation of MAPK pathway in human MGC-803 cells assessed as change in Erk5 total expression at 5 to 10 uM incubated for 24 hrs by Western blot analysis; assay type: cell-based; conditions: dose 5-10 µM
# [18] = test system: MGC-803; assay: Induction of apoptosis in human MGC-803 cells assessed as necrotic cells at 10 uM incubated for 48 hrs by Annexin V-FITC/PI staining based flow cytometric analysis (reference value: 0.3 %); assay type: functional
# [19] = test system: MGC-803; assay: Antitumor activity against human MGC-803 cells xenografted in SCID mouse assessed as decrease in average tumor volume at 12.5 to 25 mg/kg, IG administered for 21 days; assay type: functional, organism-based; conditions: dose 12.5-25 mg/kg, time 21.0 day; in short: as §1
# [20] = test system: MGC-803; assay: Antitumor activity against human MGC-803 cells xenografted in SCID mouse assessed as decrease in average tumor weight at 25 mg/kg, IG administered for 21 days relative to control; assay type: functional; design: scale not given: the % may be the effect or the level left; conditions: time 21 day; in short: as §1
# [21] = Activation of MAPK pathway in human MGC-803 cells assessed as change in JNK total expression at 5 to 10 uM incubated for 24 hrs by Western blot analysis; assay type: cell-based; conditions: dose 5-10 µM
# [22] = test system: MGC-803; assay: Induction of apoptosis in human MGC-803 cells assessed as late apoptotic cells at 10 uM incubated for 48 hrs by Annexin V-FITC/PI staining based flow cytometric analysis (reference value: 0.5 %); assay type: functional
# [23] = test system: MGC-803; assay: Inhibition of cell migration in human MGC-803 cells incubated for 24 hrs by wound healing assay; assay type: functional, cell-based; conditions: dose 5-10 µM
# In short: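 Wound-healing scratch assay in MGC-803 monolayers; 24 h exposure to 0, 5, 7.5 or 10 μM; migration quantified; three independent experiments, mean ± SD.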
# [24] = test system: HGC-27; assay: Antiproliferative activity against human HGC-27 cells assessed as inhibition of cell growth incubated for 72 hrs by MTT assay; assay type: functional, cell-based; conditions: HGC-27, 72 h; in short: as §3
# [25] = test system: MGC-803; assay: Induction of apoptosis in human MGC-803 cells assessed as early apoptotic cells at 5 uM incubated for 48 hrs by Annexin V-FITC/PI staining based flow cytometric analysis (reference value: 2.5 %); assay type: functional
# [26] = test system: MGC-803; assay: Induction of apoptosis in human MGC-803 cells assessed as late apoptotic cells at 10 uM incubated for 24 hrs by Annexin V-FITC/PI staining based flow cytometric analysis (reference value: 3.8 %); assay type: functional
# [27] = test system: MGC-803; assay: Induction of mitochondrial dysfunction in human MGC-803 cells assessed as upregulation of gammaH2AX expression at 5 to 10 uM incubated for 24 hrs by Western blot analysis; assay type: functional, cell-based; conditions: dose 5-10 µM; in short: as §2
smiles,measurement,setting,value
Cc1cc(N2CC[C@@H](C)[C@@H](N(C)c3ncnc4[nH]ccc34)C2)n2nc(SCc3ccc(C(F)(F)F)cc3)nc2n1,Activity,[1],Non-Toxic
same,Activity,[2],56.8%
same,inhibition at 3 µM,[3],73%
same,viability at 10 µM,[4],57.1%
same,Activity,[5],Active
same,Activity,[6],12.82%
same,Activity,[7],Dose-Dependent Effect
same,Activity,[8],1.6%
same,Activity,[9],17.2%
same,Activity,[10],56.93%
same,Activity,[11],inactive
same,IC50 at 72 h,[12],17.3 µM
same,Activity,[13],Active
same,Activity,[14],15.8%
same,IC50,[15],23.3 µM
same,Activity,[16],29.36%
same,Activity,[17],inactive
same,Activity,[18],0.9%
same,Activity,[19],Active
same,Activity,[20],53%
same,Activity,[21],inactive
same,Activity,[22],77.2%
same,inhibition,[23],Dose-Dependent Effect
same,IC50,[24],9.54 µM
same,Activity,[25],8.5%
same,Activity,[26],28%
same,Activity,[27],Active

# Reference: ChEMBL document CHEMBL5244249, “Discovery of tofacitinib derivatives as orally active antitumor agents based on the scaffold hybridization strategy” (Eur J Med Chem, 2020)
